Reference: ChEMBL document CHEMBL1155379, “Effect of 3'-end capping of aptamer with various 2',4'-bridged nucleotides: Enzymatic post-modification toward a practical use of polyclonal aptamers” (Bioorg Med Chem Lett, 2010)

Assays:
[1] = Chemical stability in presence of snake venom phosphodiesterase 1 assessed as oligonucleotide degradation after 120 mins by PAGE; assay type: physicochemical; conditions: 2 h
[2] = Chemical stability in presence of 80% (v/v) human serum assessed as intact compound remaining after 8 hrs by PAGE; assay type: physicochemical; conditions: read-out: Stability
Method in brief: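 Aptamer incubated in 80% v/v human serum at 37 °C for 8 h; intact full-length aptamer remaining quantified.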

Prothrombin = Prothrombin (Homo sapiens, UniProt P00734); experiment: Binding affinity to human thrombin after 30 mins by non-equilibrium capillary electrophoresis
Method in brief: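 Capillary electrophoresis of aptamer–thrombin mixtures: aptamer 1 nM with thrombin 4 nM in 20 mM Tris-HCl (1 mM MgCl2) pH 7.4 sample buffer; running buffer 100 mM sodium borate pH 8.35; separation +12 kV, injection 0.5 psi × 7.8 s. Kd derived from binding saturation curves over varied thrombin concentrations.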

Compound	Stability [1]	remaining at 8 h [2] [%]	Kd (Prothrombin) [nM]
C=C1NC(=O)C(C)=CN1[C@H]1C[C@H](OP(=O)(O)OC[C@H]2O[C@@H](n3cnc4c(=O)[nH]c(N)nc43)[C@H](O)[C@@H]2OP(=O)(O)OC[C@H]2O[C@@H](n3cnc4c(N)ncnc43)[C@H](O)[C@@H]2OP(=O)(O)OC[C@H]2O[C@@H](n3ccc(N)nc3=O)[C@H](O)[C@@H]2OP(=O)(O)OC[C@H]2O[C@@H](n3cc(C)c(=O)[nH]c3=O)C[C@@H]2OP(=O)(O)OC[C@@]23CNO[C@@H]([C@H](n4cc(C)c(=O)[nH]c4=O)O2)[C@@H]3O)[C@@H](COP(=O)(O)O[C@H]2[C@@H](O)[C@H](n3cnc4c(=O)[nH]c(N)nc43)O[C@@H]2COP(=O)(O)O[C@H]2[C@@H](O)[C@H](n3cnc4c(=O)[nH]c(N)nc43)O[C@@H]2COP(=O)(O)O[C@H]2[C@@H](O)[C@H](n3cnc4c(=O)[nH]c(N)nc43)O[C@@H]2COP(=O)(O)O[C@H]2[C@@H](O)[C@H](n3cnc4c(=O)[nH]c(N)nc43)O[C@@H]2COP(=O)(O)O[C@H]2C[C@H](n3cc(C)c(=O)[nH]c3=O)O[C@@H]2COP(=O)(O)O[C@H]2C[C@H](n3cc(C)c(=O)[nH]c3=O)O[C@@H]2COP(=O)(O)O[C@H]2[C@@H](O)[C@H](n3cnc4c(=O)[nH]c(N)nc43)O[C@@H]2COP(=O)(O)O[C@H]2[C@@H](O)[C@H](n3cnc4c(=O)[nH]c(N)nc43)O[C@@H]2COP(=O)(O)O[C@H]2[C@@H](O)[C@H](n3cnc4c(N)ncnc43)O[C@@H]2COP(=O)(O)O[C@H]2[C@@H](O)[C@H](n3ccc(N)nc3=O)O[C@@H]2COP(=O)(O)O[C@H]2[C@@H](O)[C@H](n3cnc4c(=O)[nH]c(N)nc43)O[C@@H]2COP(=O)(O)O[C@H]2[C@@H](O)[C@H](n3cnc4c(=O)[nH]c(N)nc43)O[C@@H]2COP(=O)(O)O[C@H]2[C@@H](O)[C@H](n3cnc4c(=O)[nH]c(N)nc43)O[C@@H]2COP(=O)(O)O[C@H]2[C@@H](O)[C@H](n3cnc4c(N)ncnc43)O[C@@H]2COP(=O)(O)O[C@H]2C[C@H](n3cc(C)c(=O)[nH]c3=O)O[C@@H]2COP(=O)(O)O[C@H]2[C@@H](O)[C@H](n3cnc4c(=O)[nH]c(N)nc43)O[C@@H]2COP(=O)(O)O[C@H]2[C@@H](O)[C@H](n3cnc4c(=O)[nH]c(N)nc43)O[C@@H]2COP(=O)(O)O[C@H]2C[C@H](n3cc(C)c(=O)[nH]c3=O)O[C@@H]2COP(=O)(O)O[C@H]2[C@@H](O)[C@H](n3cnc4c(=O)[nH]c(N)nc43)O[C@@H]2COP(=O)(O)O[C@H]2[C@@H](O)[C@H](n3ccc(N)nc3=O)O[C@@H]2COP(=O)(O)O[C@H]2[C@@H](O)[C@H](n3ccc(N)nc3=O)O[C@@H]2COP(=O)(O)O[C@H]2C[C@H](n3cc(C)c(=O)[nH]c3=O)O[C@@H]2COP(=O)(O)O[C@H]2[C@@H](O)[C@H](n3cnc4c(=O)[nH]c(N)nc43)O[C@@H]2COP(=O)(O)O[C@H]2[C@@H](O)[C@H](n3cnc4c(N)ncnc43)O[C@@H]2COc2ccc3c(c2)Oc2cc(O)ccc2C32OC(=O)c3ccccc32)O1 (some centres undefined)	Stable	20	0.21
C=C1NC(=O)C(C)=CN1[C@H]1C[C@H](OP(=O)(O)OC[C@H]2O[C@@H](n3cnc4c(=O)[nH]c(N)nc43)[C@H](O)[C@@H]2OP(=O)(O)OC[C@H]2O[C@@H](n3cnc4c(N)ncnc43)[C@H](O)[C@@H]2OP(=O)(O)OC[C@H]2O[C@@H](n3ccc(N)nc3=O)[C@H](O)[C@@H]2OP(=O)(O)OC[C@H]2O[C@@H](n3cc(C)c(=O)[nH]c3=O)C[C@@H]2OP(=O)(O)OC[C@]23O[C@@H](n4cc(C)c(=O)[nH]c4=O)[C@H](OCOC2c2ccccc2)[C@@H]3O)[C@@H](COP(=O)(O)O[C@H]2[C@@H](O)[C@H](n3cnc4c(=O)[nH]c(N)nc43)O[C@@H]2COP(=O)(O)O[C@H]2[C@@H](O)[C@H](n3cnc4c(=O)[nH]c(N)nc43)O[C@@H]2COP(=O)(O)O[C@H]2[C@@H](O)[C@H](n3cnc4c(=O)[nH]c(N)nc43)O[C@@H]2COP(=O)(O)O[C@H]2[C@@H](O)[C@H](n3cnc4c(=O)[nH]c(N)nc43)O[C@@H]2COP(=O)(O)O[C@H]2C[C@H](n3cc(C)c(=O)[nH]c3=O)O[C@@H]2COP(=O)(O)O[C@H]2C[C@H](n3cc(C)c(=O)[nH]c3=O)O[C@@H]2COP(=O)(O)O[C@H]2[C@@H](O)[C@H](n3cnc4c(=O)[nH]c(N)nc43)O[C@@H]2COP(=O)(O)O[C@H]2[C@@H](O)[C@H](n3cnc4c(=O)[nH]c(N)nc43)O[C@@H]2COP(=O)(O)O[C@H]2[C@@H](O)[C@H](n3cnc4c(N)ncnc43)O[C@@H]2COP(=O)(O)O[C@H]2[C@@H](O)[C@H](n3ccc(N)nc3=O)O[C@@H]2COP(=O)(O)O[C@H]2[C@@H](O)[C@H](n3cnc4c(=O)[nH]c(N)nc43)O[C@@H]2COP(=O)(O)O[C@H]2[C@@H](O)[C@H](n3cnc4c(=O)[nH]c(N)nc43)O[C@@H]2COP(=O)(O)O[C@H]2[C@@H](O)[C@H](n3cnc4c(=O)[nH]c(N)nc43)O[C@@H]2COP(=O)(O)O[C@H]2[C@@H](O)[C@H](n3cnc4c(N)ncnc43)O[C@@H]2COP(=O)(O)O[C@H]2C[C@H](n3cc(C)c(=O)[nH]c3=O)O[C@@H]2COP(=O)(O)O[C@H]2[C@@H](O)[C@H](n3cnc4c(=O)[nH]c(N)nc43)O[C@@H]2COP(=O)(O)O[C@H]2[C@@H](O)[C@H](n3cnc4c(=O)[nH]c(N)nc43)O[C@@H]2COP(=O)(O)O[C@H]2C[C@H](n3cc(C)c(=O)[nH]c3=O)O[C@@H]2COP(=O)(O)O[C@H]2[C@@H](O)[C@H](n3cnc4c(=O)[nH]c(N)nc43)O[C@@H]2COP(=O)(O)O[C@H]2[C@@H](O)[C@H](n3ccc(N)nc3=O)O[C@@H]2COP(=O)(O)O[C@H]2[C@@H](O)[C@H](n3ccc(N)nc3=O)O[C@@H]2COP(=O)(O)O[C@H]2C[C@H](n3cc(C)c(=O)[nH]c3=O)O[C@@H]2COP(=O)(O)O[C@H]2[C@@H](O)[C@H](n3cnc4c(=O)[nH]c(N)nc43)O[C@@H]2COP(=O)(O)O[C@H]2[C@@H](O)[C@H](n3cnc4c(N)ncnc43)O[C@@H]2COc2ccc3c(c2)Oc2cc(O)ccc2C32OC(=O)c3ccccc32)O1 (some centres undefined)	Stable	20	0.28
C=C1NC(=O)C(C)=CN1[C@H]1C[C@H](OP(=O)(O)OC[C@H]2O[C@@H](n3cnc4c(=O)[nH]c(N)nc43)[C@H](O)[C@@H]2OP(=O)(O)OC[C@H]2O[C@@H](n3cnc4c(N)ncnc43)[C@H](O)[C@@H]2OP(=O)(O)OC[C@H]2O[C@@H](n3ccc(N)nc3=O)[C@H](O)[C@@H]2OP(=O)(O)OC[C@H]2O[C@@H](n3cc(C)c(=O)[nH]c3=O)C[C@@H]2O)[C@@H](COP(=O)(O)O[C@H]2[C@@H](O)[C@H](n3cnc4c(=O)[nH]c(N)nc43)O[C@@H]2COP(=O)(O)O[C@H]2[C@@H](O)[C@H](n3cnc4c(=O)[nH]c(N)nc43)O[C@@H]2COP(=O)(O)O[C@H]2[C@@H](O)[C@H](n3cnc4c(=O)[nH]c(N)nc43)O[C@@H]2COP(=O)(O)O[C@H]2[C@@H](O)[C@H](n3cnc4c(=O)[nH]c(N)nc43)O[C@@H]2COP(=O)(O)O[C@H]2C[C@H](n3cc(C)c(=O)[nH]c3=O)O[C@@H]2COP(=O)(O)O[C@H]2C[C@H](n3cc(C)c(=O)[nH]c3=O)O[C@@H]2COP(=O)(O)O[C@H]2[C@@H](O)[C@H](n3cnc4c(=O)[nH]c(N)nc43)O[C@@H]2COP(=O)(O)O[C@H]2[C@@H](O)[C@H](n3cnc4c(=O)[nH]c(N)nc43)O[C@@H]2COP(=O)(O)O[C@H]2[C@@H](O)[C@H](n3cnc4c(N)ncnc43)O[C@@H]2COP(=O)(O)O[C@H]2[C@@H](O)[C@H](n3ccc(N)nc3=O)O[C@@H]2COP(=O)(O)O[C@H]2[C@@H](O)[C@H](n3cnc4c(=O)[nH]c(N)nc43)O[C@@H]2COP(=O)(O)O[C@H]2[C@@H](O)[C@H](n3cnc4c(=O)[nH]c(N)nc43)O[C@@H]2COP(=O)(O)O[C@H]2[C@@H](O)[C@H](n3cnc4c(=O)[nH]c(N)nc43)O[C@@H]2COP(=O)(O)O[C@H]2[C@@H](O)[C@H](n3cnc4c(N)ncnc43)O[C@@H]2COP(=O)(O)O[C@H]2C[C@H](n3cc(C)c(=O)[nH]c3=O)O[C@@H]2COP(=O)(O)O[C@H]2[C@@H](O)[C@H](n3cnc4c(=O)[nH]c(N)nc43)O[C@@H]2COP(=O)(O)O[C@H]2[C@@H](O)[C@H](n3cnc4c(=O)[nH]c(N)nc43)O[C@@H]2COP(=O)(O)O[C@H]2C[C@H](n3cc(C)c(=O)[nH]c3=O)O[C@@H]2COP(=O)(O)O[C@H]2[C@@H](O)[C@H](n3cnc4c(=O)[nH]c(N)nc43)O[C@@H]2COP(=O)(O)O[C@H]2[C@@H](O)[C@H](n3ccc(N)nc3=O)O[C@@H]2COP(=O)(O)O[C@H]2[C@@H](O)[C@H](n3ccc(N)nc3=O)O[C@@H]2COP(=O)(O)O[C@H]2C[C@H](n3cc(C)c(=O)[nH]c3=O)O[C@@H]2COP(=O)(O)O[C@H]2[C@@H](O)[C@H](n3cnc4c(=O)[nH]c(N)nc43)O[C@@H]2COP(=O)(O)O[C@H]2[C@@H](O)[C@H](n3cnc4c(N)ncnc43)O[C@@H]2COc2ccc3c(c2)Oc2cc(O)ccc2C32OC(=O)c3ccccc32)O1 (some centres undefined)	Unstable	0	0.25
